Assay results: ChEMBL document CHEMBL5724801, “EUbOPEN Chemogenomics Library - Multiplex” (2024)
Values joined by “and” are separate entries in the source; they are usually repeats but may differ in a detail not shown here. Equal entries are not always repeated.

Test system: U2OS
Assay: Multiplex assay against U2OS
Assay type: toxicity, cell-based
Settings: human
Outline: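 Compound was added to live cells that had been stained at seeding with Hoechst33342, BioTracker Green Microtubule Cytoskeleton Dye, MitoTracker Red and Annexin V Alexa Fluor 680, and imaging followed on a CQ1 microscope at 37°C and 5% CO2. CellPathfinder machine-learning gating divided cells into Hoechst high-intensity objects or normal cells, normal cells into healthy, pyknosed or fragmented nuclei, and pyknosed cells into mitotic or apoptotic. Tubulin, mitochondrial-mass and membrane-permeability phenotypes are per cents of healthy-nucleus cells.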

[1] = 12 h, 10 µM, compound concentration 10 uM
[2] = 24 h, 10 µM, compound concentration 10 uM
[3] = 48 h, 10 µM, compound concentration 10 uM
[4] = 12 h, 1 µM, compound concentration 1 uM
[5] = 24 h, 1 µM, compound concentration 1 uM
[6] = 48 h, 1 µM, compound concentration 1 uM

CC(=O)O[C@H]1C(=O)[C@@]2(C)[C@H]([C@H](OC(=O)c3ccccc3)[C@]3(O)C[C@H](OC(=O)[C@H](O)[C@@H](NC(=O)c4ccccc4)c4ccccc4)C(C)=C1C3(C)C)[C@]1(OC(C)=O)CO[C@@H]1C[C@@H]2O [PACLITAXEL]
Population Apoptotic (%) [1]: 64% and 71% | Population Fragmented Nuclei (%) [1]: 28% and 16% | Population Healthy Nuclei (%) [1]: 46% and 60% | Population Hoechst High Intensity Objects (%) [1]: 8% and 3% | Population Membrane Permeable-Phenotype (%) [1]: 23% and 10% | Population Mitochondria Different-Phenotype (%) [1]: 25% and 30% | Population Mitotic Cells (%) [1]: 35% and 28% | Population Normal (%) [1]: 91% and 96% | Population Pyknosed Nuclei (%) [1]: 24% and 23% | Population Tubulin-Different-Phenotype (%) [1]: 16% and 14% | Total Cell Count [1]: 200 and 94 | Population Apoptotic (%) [2]: 69% and 58% | Population Fragmented Nuclei (%) [2]: 33% and 25% | Population Healthy Nuclei (%) [2]: 36% and 48% | Population Hoechst High Intensity Objects (%) [2]: 4% | Population Membrane Permeable-Phenotype (%) [2]: 21% and 15% | Population Mitochondria Different-Phenotype (%) [2]: 44% and 34% | Population Mitotic Cells (%) [2]: 30% and 41% | Population Normal (%) [2]: 95% | Population Pyknosed Nuclei (%) [2]: 29% and 26% | Population Tubulin-Different-Phenotype (%) [2]: 13% and 18% | Total Cell Count [2]: 198 and 95 | Population Apoptotic (%) [3]: 76% and 70% | Population Fragmented Nuclei (%) [3]: 35% and 27% | Population Healthy Nuclei (%) [3]: 30% and 31% | Population Hoechst High Intensity Objects (%) [3]: 12% and 8% | Population Membrane Permeable-Phenotype (%) [3]: 27% and 14% | Population Mitochondria Different-Phenotype (%) [3]: 29% and 50% | Population Mitotic Cells (%) [3]: 23% and 29% | Population Normal (%) [3]: 87% and 91% | Population Pyknosed Nuclei (%) [3]: 33% and 41% | Population Tubulin-Different-Phenotype (%) [3]: 16% and 25% | Total Cell Count [3]: 203 and 98

CC(=O)NCC(=O)N1[C@@H]2CC[C@H]1c1ccc(Nc3ncc(C(F)(F)F)c(NC4CCC4)n3)cc12 [PF-03814735]
Population Apoptotic (%) [4]: 43.59% and 56.25% | Population Fragmented Nuclei (%) [4]: 3.86% and 3.61% | Population Healthy Nuclei (%) [4]: 82.46% and 86.75% | Population Hoechst High Intensity Objects (%) [4]: 0% | Population Membrane Permeable-Phenotype (%) [4]: 2.55% and 3.47% | Population Mitochondria Different-Phenotype (%) [4]: 0% and 6.25% | Population Mitotic Cells (%) [4]: 56.41% and 43.75% | Population Normal (%) [4]: 100% | Population Pyknosed Nuclei (%) [4]: 13.68% and 9.64% | Population Tubulin-Different-Phenotype (%) [4]: 2.55% and 1.39% | Total Cell Count [4]: 285 and 166 | Population Apoptotic (%) [1]: 36.84% and 50% | Population Fragmented Nuclei (%) [1]: 4.71% and 6.5% | Population Healthy Nuclei (%) [1]: 58.45% and 47.97% | Population Hoechst High Intensity Objects (%) [1]: 0.28% and 0% | Population Membrane Permeable-Phenotype (%) [1]: 5.69% and 15.25% | Population Mitotic Cells (%) [1]: 63.16% and 50% | Population Normal (%) [1]: 99.72% and 100% | Population Pyknosed Nuclei (%) [1]: 36.84% and 45.53% | Population Tubulin-Different-Phenotype (%) [1]: 7.58% and 8.47% | Total Cell Count [1]: 362 and 123 | Population Apoptotic (%) [5]: 52.86% and 55.56% | Population Fragmented Nuclei (%) [5]: 3.18% and 2.94% | Population Healthy Nuclei (%) [5]: 72.08% and 75.88% | Population Hoechst High Intensity Objects (%) [5]: 0.35% and 0% | Population Membrane Permeable-Phenotype (%) [5]: 1.96% and 5.43% | Population Mitochondria Different-Phenotype (%) [5]: 0% and 7.75% | Population Mitotic Cells (%) [5]: 47.14% and 44.44% | Population Normal (%) [5]: 99.65% and 100% | Population Pyknosed Nuclei (%) [5]: 24.73% and 21.18% | Population Tubulin-Different-Phenotype (%) [5]: 0.49% and 3.88% | Total Cell Count [5]: 284 and 170 | Population Apoptotic (%) [2]: 67.23% and 80% | Population Fragmented Nuclei (%) [2]: 5.92% and 4.1% | Population Healthy Nuclei (%) [2]: 27.04% and 26.23% | Population Hoechst High Intensity Objects (%) [2]: 0% and 0.81% | Population Membrane Permeable-Phenotype (%) [2]: 10.42% and 12.5% | Population Mitotic Cells (%) [2]: 32.77% and 20% | Population Normal (%) [2]: 100% and 99.19% | Population Pyknosed Nuclei (%) [2]: 67.04% and 69.67% | Total Cell Count [2]: 355 and 123 | Population Apoptotic (%) [6]: 69.39% and 73.33% | Population Fragmented Nuclei (%) [6]: 2.78% and 6.88% | Population Healthy Nuclei (%) [6]: 63.19% and 55.62% | Population Hoechst High Intensity Objects (%) [6]: 0.69% and 0% | Population Membrane Permeable-Phenotype (%) [6]: 3.85% and 7.87% | Population Mitochondria Different-Phenotype (%) [6]: 0% and 15.73% | Population Mitotic Cells (%) [6]: 30.61% and 26.67% | Population Normal (%) [6]: 99.31% and 100% | Population Pyknosed Nuclei (%) [6]: 34.03% and 37.5% | Population Tubulin-Different-Phenotype (%) [6]: 6.04% and 10.11% | Total Cell Count [6]: 290 and 160 | Population Apoptotic (%) [3]: 78.97% and 93.41% | Population Fragmented Nuclei (%) [3]: 6.71% and 1.74% | Population Healthy Nuclei (%) [3]: 14.29% and 19.13% | Population Hoechst High Intensity Objects (%) [3]: 0% | Population Membrane Permeable-Phenotype (%) [3]: 18.37% and 31.82% | Population Mitochondria Different-Phenotype (%) [3]: 14.29% and 4.55% | Population Normal (%) [3]: 100% | Population Pyknosed Nuclei (%) [3]: 79.01% and 79.13% | Total Cell Count [3]: 343 and 115

CCCN1CCC[C@@H]2Cc3n[nH]cc3C[C@H]21.Cl [QUINPIROLE HYDROCHLORIDE]
Population Apoptotic (%) [4]: 71% and 61% | Population Fragmented Nuclei (%) [4]: 31% and 21% | Population Healthy Nuclei (%) [4]: 60% and 67% | Population Hoechst High Intensity Objects (%) [4]: 2% and 0% | Population Membrane Permeable-Phenotype (%) [4]: 7% and 2% | Population Mitochondria Different-Phenotype (%) [4]: 1% | Population Mitotic Cells (%) [4]: 28% and 38% | Population Normal (%) [4]: 97% and 100% | Population Pyknosed Nuclei (%) [4]: 8% and 11% | Population Tubulin-Different-Phenotype (%) [4]: 3% and 2% | Total Cell Count [4]: 265 and 118 | Population Apoptotic (%) [1]: 58% and 100% | Population Fragmented Nuclei (%) [1]: 19% and 9% | Population Healthy Nuclei (%) [1]: 72% and 85% | Population Hoechst High Intensity Objects (%) [1]: 1% and 2% | Population Membrane Permeable-Phenotype (%) [1]: 2% and 6% | Population Mitochondria Different-Phenotype (%) [1]: 0% and 5% | Population Normal (%) [1]: 98% and 97% | Population Pyknosed Nuclei (%) [1]: 7% and 4% | Population Tubulin-Different-Phenotype (%) [1]: 1% and 2% | Total Cell Count [1]: 228 and 126 | Population Apoptotic (%) [5]: 68% and 77% | Population Fragmented Nuclei (%) [5]: 27% and 18% | Population Healthy Nuclei (%) [5]: 64% and 68% | Population Hoechst High Intensity Objects (%) [5]: 1% and 0% | Population Membrane Permeable-Phenotype (%) [5]: 4% | Population Mitochondria Different-Phenotype (%) [5]: 3% and 4% | Population Mitotic Cells (%) [5]: 31% and 22% | Population Normal (%) [5]: 98% and 100% | Population Pyknosed Nuclei (%) [5]: 7% and 13% | Population Tubulin-Different-Phenotype (%) [5]: 3% and 4% | Total Cell Count [5]: 299 and 138 | Population Apoptotic (%) [2]: 88% and 92% | Population Fragmented Nuclei (%) [2]: 13% and 9% | Population Healthy Nuclei (%) [2]: 80% and 82% | Population Hoechst High Intensity Objects (%) [2]: 2% and 0% | Population Membrane Permeable-Phenotype (%) [2]: 2% and 0% | Population Mitochondria Different-Phenotype (%) [2]: 0% and 1% | Population Mitotic Cells (%) [2]: 11% and 7% | Population Normal (%) [2]: 97% and 99% | Population Pyknosed Nuclei (%) [2]: 6% and 8% | Population Tubulin-Different-Phenotype (%) [2]: 1% and 0% | Total Cell Count [2]: 281 and 163 | Population Apoptotic (%) [6]: 75% and 78% | Population Fragmented Nuclei (%) [6]: 19% and 17% | Population Healthy Nuclei (%) [6]: 74% and 69% | Population Hoechst High Intensity Objects (%) [6]: 1% and 3% | Population Membrane Permeable-Phenotype (%) [6]: 4% | Population Mitochondria Different-Phenotype (%) [6]: 1% and 5% | Population Mitotic Cells (%) [6]: 25% and 21% | Population Normal (%) [6]: 98% and 96% | Population Pyknosed Nuclei (%) [6]: 6% and 13% | Population Tubulin-Different-Phenotype (%) [6]: 2% | Total Cell Count [6]: 425 and 180 | Population Apoptotic (%) [3]: 86% and 91% | Population Fragmented Nuclei (%) [3]: 11% and 12% | Population Healthy Nuclei (%) [3]: 78% | Population Hoechst High Intensity Objects (%) [3]: 3% and 1% | Population Membrane Permeable-Phenotype (%) [3]: 4% and 6% | Population Mitochondria Different-Phenotype (%) [3]: 1% and 4% | Population Mitotic Cells (%) [3]: 13% and 8% | Population Normal (%) [3]: 96% and 98% | Population Pyknosed Nuclei (%) [3]: 9% | Population Tubulin-Different-Phenotype (%) [3]: 3% and 2% | Total Cell Count [3]: 386 and 251
